Measurements taken from ChEMBL document CHEMBL1177681, “Hybrid diarylbenzopyrimidine non-nucleoside reverse transcriptase inhibitors as promising new leads for improved anti-HIV-1 chemotherapy” (Bioorg Med Chem, 2010).

How the values were obtained:
[1] = system: Human immunodeficiency virus 1; test: Antiviral activity against wild type HIV1 3B infected in human MT4 cells assessed as protection against virus-induced cytopathogenicity after 4 days by MTT assay; type: functional, organism-based; settings: Human immunodeficiency virus 1, 3B, MT4, 96 h
In short: (§1)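 MT-4 cells at 1 × 10⁵ cells/mL infected at multiplicity of infection 0.02, then immediately plated onto serial dilutions of compound (DMSO stocks of 50 mM or higher). After 4 days at 37 °C, viable cells counted by MTT. […] Virus stocks titrated in MT-4 cells as CCID50.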

[2] = system: Human immunodeficiency virus 2; test: Antiviral activity against wild type HIV2 ROD infected in human MT4 cells assessed as protection against virus-induced cytopathogenicity after 4 days by MTT assay; type: functional, organism-based; settings: Human immunodeficiency virus 2, ISOLATE ROD, MT4, 96 h; in short: as §1
[3] = Cytotoxicity against human MT4 cells after 4 days by MTT assay; type: cell-based
In short: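 Uninfected MT-4 cells were run in parallel with the antiviral plates and exposed to serial compound dilutions (DMSO stocks of 50 mM or higher) for 4 days at 37 °C. Viability was read by MTT.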

[4] = Selectivity index, CC50 for human MT4 cells to EC50 for wild type HIV1 3B; type: toxicity, cell-based; settings: read-out: Ratio CC50/EC50
In short: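 Selectivity index is calculated as CC50 in uninfected MT-4 cells divided by EC50 against HIV-1 IIIB. Both come from parallel 4-day MTT readings at 37 °C, with infection at multiplicity of infection 0.02.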

[5] = system: Human immunodeficiency virus 1; test: Antiviral activity against HIV1 with reverse transcriptase K103N, Y181C mutant infected in human MT4 cells assessed as protection against virus-induced cytopathogenicity after 4 days by MTT assay; type: functional, organism-based; settings: Human immunodeficiency virus 1, MT4, 96 h
In short: (§2)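 MT-4 cells at 1 × 10⁵ cells/mL were infected with the mutant HIV-1 at a multiplicity of infection of 0.02. Virus stocks were titred in MT-4 cells as CCID₅₀. Cells were plated at once onto serial compound dilutions, with DMSO stocks at 50 mM or higher. After 4 days at 37 °C, viable cells were counted by MTT. EC₅₀ is the concentration giving 50% protection from viral cytopathicity.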

[6] = system: Human immunodeficiency virus 1; test: Antiviral activity against wild type HIV1 LAI infected in human MT4 cells assessed as protection against virus-induced cytopathogenicity after 4 days by MTT assay; type: functional, organism-based; settings: Human immunodeficiency virus 1, LAI, MT4, 96 h
[7] = system: Human immunodeficiency virus 1; test: Antiviral activity against HIV1 with reverse transcriptase E138K mutant infected in human MT4 cells assessed as protection against virus-induced cytopathogenicity after 4 days by MTT assay; type: functional, organism-based; settings: Human immunodeficiency virus 1, MT4, 96 h; in short: as §2
[8] = system: Human immunodeficiency virus 1; test: Antiviral activity against HIV1 with reverse transcriptase L100I mutant infected in human MT4 cells assessed as protection against virus-induced cytopathogenicity after 4 days by MTT assay; type: functional, organism-based; settings: Human immunodeficiency virus 1, MT4, 96 h; in short: as §2
[9] = system: Human immunodeficiency virus 1; test: Antiviral activity against HIV1 with reverse transcriptase K103N mutant infected in human MT4 cells assessed as protection against virus-induced cytopathogenicity after 4 days by MTT assay; type: functional, organism-based; settings: Human immunodeficiency virus 1, MT4, 96 h
[10] = system: Human immunodeficiency virus 1; test: Antiviral activity against HIV1 with reverse transcriptase Y181C mutant infected in human MT4 cells assessed as protection against virus-induced cytopathogenicity after 4 days by MTT assay; type: functional, organism-based; settings: Human immunodeficiency virus 1, MT4, 96 h; in short: as §2
[11] = system: Human immunodeficiency virus 1; test: Antiviral activity against HIV1 with reverse transcriptase Y188L mutant infected in human MT4 cells assessed as protection against virus-induced cytopathogenicity after 4 days by MTT assay; type: functional, organism-based; settings: Human immunodeficiency virus 1, MT4, 96 h; in short: as §2
[12] = system: Human immunodeficiency virus 1; test: Antiviral activity against HIV1 with reverse transcriptase F227L, V106A mutant infected in human MT4 cells assessed as protection against virus-induced cytopathogenicity after 4 days by MTT assay; type: functional, organism-based; settings: Human immunodeficiency virus 1, MT4, 96 h; in short: as §2
[13] = system: Human immunodeficiency virus 1; test: Ratio of compound EC50 to nevirapine EC50 for wild type HIV1 3B; type: functional
[14] = system: Human immunodeficiency virus 1; test: Ratio of compound EC50 to delavirdine EC50 for wild type HIV1 3B; type: functional
[15] = system: Human immunodeficiency virus 1; test: Ratio of compound EC50 to efavirenz EC50 for HIV1 with reverse transcriptase Y188L mutant; type: functional

SMILES	EC50 [1] [nM]	EC50 [2] [nM]	CC50 at 96 h [3] [nM]	selectivity ratio [4]	EC50 [5] [nM]	EC50 [6] [nM]	EC50 [7] [nM]	EC50 [8] [nM]	EC50 [9] [nM]	EC50 [10] [nM]	EC50 [11] [nM]	EC50 [12] [nM]	Ratio [13]	Ratio [14]	Ratio [15]
N#Cc1ccc(Nc2nc(Oc3ccccc3)c3ccccc3n2)cc1	1330	> 369000	370000	> 279	–	–	–	–	–	–	–	–	–	–	–
Cc1ccccc1Oc1nc(Nc2ccc(C#N)cc2)nc2ccccc12	57	> 355000	355000	> 6210	–	–	–	–	–	–	–	–	–	–	–
Cc1cccc(Oc2nc(Nc3ccc(C#N)cc3)nc3ccccc23)c1	823	> 355000	355000	> 436	–	–	–	–	–	–	–	–	–	–	–
COc1ccccc1Oc1nc(Nc2ccc(C#N)cc2)nc2ccccc12	120	> 26000	150000	1260	–	–	–	–	–	–	–	–	–	–	–
Cc1ccc(Oc2nc(Nc3ccc(C#N)cc3)nc3ccccc23)cc1	105	> 86000	87000	831	–	–	–	–	–	–	–	–	–	–	–
N#Cc1ccc(Nc2nc(Oc3ccccc3Cl)c3ccccc3n2)cc1	37	> 37000	38000	982	–	–	–	–	–	–	–	–	–	–	–
N#Cc1ccc(Nc2nc(Oc3ccc(F)cc3)c3ccccc3n2)cc1	590	> 351000	> 351000	> 607	–	–	–	–	–	–	–	–	–	–	–
N#Cc1ccc(Nc2nc(Oc3ccc(Cl)cc3)c3ccccc3n2)cc1	190	> 197000	198000	1040	–	–	–	–	–	–	–	–	–	–	–
N#Cc1ccc(Nc2nc(Oc3ccc(Br)cc3)c3ccccc3n2)cc1	264	> 214000	215000	810	–	–	–	–	–	–	–	–	–	–	–
COc1ccc(Oc2nc(Nc3ccc(C#N)cc3)nc3ccccc23)cc1	190	> 339000	340000	> 1790	> 339000	–	–	–	–	–	–	–	–	–	–
N#Cc1ccc(Nc2nc(Oc3ccc(Cl)cc3Cl)c3ccccc3n2)cc1	23	> 31000	32000	1410	> 31000	–	–	–	–	–	–	–	–	–	–
N#Cc1ccc(Nc2nc(Oc3c(Cl)cc(Cl)cc3Cl)c3ccccc3n2)cc1	21	> 55000	56000	2630	1500	–	–	–	–	–	–	–	–	–	–
Cc1cccc(C)c1Oc1nc(Nc2ccc(C#N)cc2)nc2ccccc12	23	≥ 10000	35000	1510	530	–	–	–	–	–	–	–	–	–	–
Cc1cc(C)c(Oc2nc(Nc3ccc(C#N)cc3)nc3ccccc23)c(C)c1	11	> 34000	> 34000	> 3220	2000	–	–	–	–	–	–	–	–	–	–
Cc1cc(Br)cc(Br)c1Oc1nc(Nc2ccc(C#N)cc2)nc2ccccc12	19	≥ 14000	150000	7930	350	–	–	–	–	–	–	–	–	–	–
Cc1cc(Br)c(Oc2nc(Nc3ccc(C#N)cc3)nc3ccccc23)c(Br)c1	20	≥ 4600	25000	1280	590	–	–	–	–	–	–	–	–	–	–
N#Cc1ccc(Nc2nc(Oc3c(Br)cc(Br)cc3Br)c3ccccc3n2)cc1	28	≥ 8600	58000	2120	930	–	–	–	–	–	–	–	–	–	–
CCOc1cc(C#N)cc(Cl)c1Oc1nc(Nc2ccc(C#N)cc2)nc2ccccc12	7.5	> 21000	22000	2970	290	–	–	–	–	–	–	–	–	–	–
COc1cc(C#N)ccc1Oc1nc(Nc2ccc(C#N)cc2)nc2ccccc12	33	> 140000	≥ 140000	64200	> 140000	–	–	–	–	–	–	–	–	–	–
COc1cc(C#N)cc(OC)c1Oc1nc(Nc2ccc(C#N)cc2)nc2ccccc12	8.7	> 194000	194000	22000	920	–	–	–	–	–	–	–	–	–	–
CCOc1cc(C#N)cc(OCC)c1Oc1nc(Nc2ccc(C#N)cc2)nc2ccccc12	16	> 108000	108000	6770	> 108000	–	–	–	–	–	–	–	–	–	–
CCCOc1cc(C#N)cc(OC)c1Oc1nc(Nc2ccc(C#N)cc2)nc2ccccc12	13	> 5200	5200	408	> 5200	–	–	–	–	–	–	–	–	–	–
CCCOc1cc(C#N)cc(OCC)c1Oc1nc(Nc2ccc(C#N)cc2)nc2ccccc12	58	> 122000	123000	2080	> 122000	–	–	–	–	–	–	–	–	–	–
Cc1cc(C#N)cc(C)c1Oc1nc(Nc2ccc(C#N)cc2)nc2ccccc12	1.8	32000	203000	112000	60	2.3	11	18	≤ 3.6	31	36	107	731	266	6
Cc1cc(C#N)cc(C)c1Oc1nc(Nc2ccc(C#N)cc2)nc2ccc(Cl)cc12	8.5	> 117000	117000	13800	700	–	–	–	–	–	–	–	–	–	–
COc1cc(C#N)cc(Cl)c1Oc1nc(Nc2ccc(C#N)cc2)nc2ccccc12	4.7	> 219000	220000	46900	160	5.4	12	110	≤ 5.4	49	280	467	–	–	–
CC(C)Nc1cccnc1N1CCN(C(=O)c2cc3cc(NS(C)(=O)=O)ccc3[nH]2)CC1 [DELAVIRDINE]	479	–	> 43000	> 92	> 43000	610	566	7950	6510	6250	6430	9850	–	–	–
O=C1Nc2ccc(Cl)cc2[C@@](C#CC2CC2)(C(F)(F)F)O1 [EFAVIRENZ]	–	–	≥ 6300	–	110	–	5.4	32	66	5.7	222	104	–	–	–
Cc1ccnc2c1NC(=O)c1cccnc1N2C1CC1 [NEVIRAPINE]	1320	–	≥ 15000	–	≥ 15000	102	162	2030	–	> 15000	> 15000	> 15000	–	–	–
